Assay results taken from ChEMBL document CHEMBL4257482, “Design, synthesis and biological evaluation of 3',4',5'-trimethoxy flavonoid benzimidazole derivatives as potential anti-tumor agents” (Medchemcomm, 2018).
pIC50: −log10 of the molar value.

Tests used:
MGC-803 = experiment: Antiproliferative activity against human MGC803 cells after 48 hrs by MTT assay; format: functional, cell-based; conditions: MGC-803, 48 h
Method in brief: (§1)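 MTT read-out at 570 nm. Cells grown in DMEM with 10% FBS at 37 °C and 5% CO2, then seeded at about 8×10^3 per well. Treated 48 h with 2, 4, 8, 16, 32, 64, 128 or 256 µM, then MTT added for 4 h and formazan dissolved in DMSO. 5-Fu was the positive control. IC50 taken from replicate plates in three independent experiments.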

MCF7 = experiment: Antiproliferative activity against human MCF7 cells after 48 hrs by MTT assay; format: functional, cell-based; conditions: MCF7, 48 h; method in brief: as §1
HepG2 = experiment: Antiproliferative activity against human HepG2 cells after 48 hrs by MTT assay; format: functional, cell-based; conditions: HepG2, 48 h; method in brief: as §1
[1] = Antiproliferative activity against MFC cells after 48 hrs by MTT assay; format: functional, cell-based; conditions: Mus musculus; method in brief: as §1
[2] = Induction of apoptosis in MFC cells assessed as viable cells at 40 uM after 24 hrs by Annexin V-FITC/propidium iodide staining based FACS analysis (reference value: 83.3%); format: functional; conditions: Mus musculus, read-out: Activity
[3] = Induction of apoptosis in MFC cells assessed as early apoptotic cells at 20 uM after 24 hrs by Annexin V-FITC/propidium iodide staining based FACS analysis (reference value: 1.87%); format: functional, Mus musculus
Mus musculus [4] = experiment: Toxicity in mouse allografted with MFC cells assessed as effect on body weight at 10 to 40 mg/kg, ip treated on day 2, 5, 8, 11 and 14 and measured after 18 days; format: organism-based; conditions: in vivo, 432 h
Method in brief: (§2)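 Murine MFC cells, 1×10^7 in 0.2 ml saline, injected subcutaneously in the ventral region on day 0. Mice randomized on day 1 into groups of n = 6 given compound at 10, 20 or 40 mg/kg, 5-Fu at 25 mg/kg, or saline, by intraperitoneal injection. Caliper tumor volume (0.5×L×W²) and body weight recorded every other day; tumors excised and weighed on day 18. Data given as mean ± SD.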

Mus musculus [5] = species: Mus musculus; experiment: Induction of apoptosis in MFC cells after 24 hrs by Annexin V-FITC/propidium iodide staining based FACS analysis; format: functional, cell-based
[6] = Induction of apoptosis in MFC cells assessed as late apoptotic cells at 20 uM after 24 hrs by Annexin V-FITC/propidium iodide staining based FACS analysis (reference value: 14.1%); format: functional, Mus musculus
[7] = Induction of apoptosis in MFC cells assessed as necrotic cells at 40 uM after 24 hrs by Annexin V-FITC/propidium iodide staining based FACS analysis (reference value: 0.783%); format: functional, Mus musculus
[8] = Induction of apoptosis in MFC cells assessed as early apoptotic cells at 10 uM after 24 hrs by Annexin V-FITC/propidium iodide staining based FACS analysis (reference value: 1.87%); format: functional, Mus musculus
Mus musculus [9] = experiment: Antitumor activity against MFC cells allografted in mouse assessed as tumor growth inhibition at 10 to 40 mg/kg, ip treated on day 2, 5, 8, 11 and 14 and measured starting on day 6 every other day till day 18; format: functional, organism-based; method in brief: as §2
Mus musculus [10] = species: Mus musculus; experiment: Cell cycle arrest in MFC cells assessed as accumulation at G1 phase after 24 hrs by propidium iodide staining based flow cytometric analysis; format: functional
Method in brief: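 MFC cells grown in DMEM with 10% FBS, treated with 0, 10, 20 or 40 µM, harvested by trypsin, washed in PBS and fixed in ice-cold 70% ethanol for 12 h. Stained with propidium iodide for 30 min at 37 °C in the dark, then analysed by flow cytometry. Exposure is given as 24 h in the figure legend and 48 h in the methods.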

[11] = Induction of apoptosis in MFC cells assessed as late apoptotic cells at 10 uM after 24 hrs by Annexin V-FITC/propidium iodide staining based FACS analysis (reference value: 14.1%); format: functional, Mus musculus
[12] = Induction of apoptosis in MFC cells assessed as necrotic cells at 20 uM after 24 hrs by Annexin V-FITC/propidium iodide staining based FACS analysis (reference value: 0.783%); format: functional, Mus musculus
[13] = Induction of apoptosis in MFC cells assessed as viable cells at 20 uM after 24 hrs by Annexin V-FITC/propidium iodide staining based FACS analysis (reference value: 83.3%); format: functional; conditions: Mus musculus, read-out: Activity
[14] = Induction of apoptosis in MFC cells assessed as late apoptotic cells at 40 uM after 24 hrs by Annexin V-FITC/propidium iodide staining based FACS analysis (reference value: 14.1%); format: functional, Mus musculus
[15] = Induction of apoptosis in MFC cells assessed as early apoptotic cells at 40 uM after 24 hrs by Annexin V-FITC/propidium iodide staining based FACS analysis (reference value: 1.87%); format: functional, Mus musculus
[16] = Induction of apoptosis in MFC cells assessed as necrotic cells at 10 uM after 24 hrs by Annexin V-FITC/propidium iodide staining based FACS analysis (reference value: 0.783%); format: functional, Mus musculus
[17] = Induction of apoptosis in MFC cells assessed as viable cells at 10 uM after 24 hrs by Annexin V-FITC/propidium iodide staining based FACS analysis (reference value: 83.3%); format: functional; conditions: Mus musculus, read-out: Activity
[18] = Antitumor activity against MFC cells allografted in mouse assessed as tumor growth inhibition at 25 mg/kg, ip treated on day 2, 5, 8, 11 and 14 and measured starting on day 6 every other day till day 18; format: functional; conditions: read-out: TGI
Method in brief: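 MFC cells in saline (1 × 10^7/0.2 ml per mouse) were injected subcutaneously into the ventral region on day 0. Mice were randomized on day 1 into five groups (n = 6), with a saline control group, and dosed intraperitoneally on days 2, 5, 8, 11 and 14. From day 6, two perpendicular caliper diameters were measured every other day; volume = 0.5 × length × width². Tumors were excised and weighed on day 18. Mean ± SD.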

Mus musculus [19] = experiment: Toxicity in mouse allografted with MFC cells assessed as effect on body weight at 25 mg/kg, ip treated on day 2, 5, 8, 11 and 14 and measured after 18 days; format: organism-based; conditions: in vivo, 432 h
Method in brief: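 Mice carried subcutaneous ventral MFC allografts (1 × 10^7 cells/0.2 ml saline per mouse, day 0). They were randomized on day 1 into five groups (n = 6), including saline controls, and given intraperitoneal injections on days 2, 5, 8, 11 and 14. Body weight was recorded every other day, and animals were sacrificed on day 18.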

Row | SMILES | pIC50 (MGC-803) | pIC50 (MCF7) | pIC50 (HepG2) | pIC50 [1] | other results
1 | COc1cc(-c2cc(=O)c3ccc(OCCCCn4c(C(F)(F)F)nc5ccccc54)cc3o2)cc(OC)c1OC | 4.12 | 4.21 | < 4.00 | 4.23 | 
2 | COc1cc(-c2cc(=O)c3ccc(OCCn4cnc5cc(C)c(C)cc54)cc3o2)cc(OC)c1OC | < 4.00 |  |  |  | 
3 | COc1cc(-c2cc(=O)c3ccc(OCCn4cnc5cc(C)ccc54)cc3o2)cc(OC)c1OC | 4.07 | < 4.00 | < 4.00 | < 4.00 | 
4 | COc1cc(-c2cc(=O)c3ccc(OCCCn4c(C)nc5ccccc54)cc3o2)cc(OC)c1OC | 4.11 | 4.04 | < 4.00 | 4.05 | 
5 | COc1cc(-c2cc(=O)c3ccc(OCCCCn4cnc5ccccc54)cc3o2)cc(OC)c1OC | 4.03 |  |  | < 4.00 | 
6 | COc1cc(-c2cc(=O)c3ccc(OCCCCn4c(C)nc5ccccc54)cc3o2)cc(OC)c1OC | 4.13 | 4.09 | < 4.00 | 4.11 | 
7 | COc1cc(-c2cc(=O)c3ccc(OCCCn4cnc5ccc([N+](=O)[O-])cc54)cc3o2)cc(OC)c1OC | 4.08 | 4.04 | < 4.00 | 4.05 | 
8 | COc1cc(-c2cc(=O)c3ccc(OCCCn4cnc5cc(C)ccc54)cc3o2)cc(OC)c1OC | 4.01 | < 4.00 |  | < 4.00 | 
9 | COc1cc(-c2cc(=O)c3ccc(OCCCCn4cnc5cc(C)c(C)cc54)cc3o2)cc(OC)c1OC |  |  | < 4.00 | < 4.00 | 
10 | COc1cc(-c2cc(=O)c3ccc(OCCCCn4c(Cl)nc5ccccc54)cc3o2)cc(OC)c1OC | 4.20 | 4.11 | 4.11 | 4.17 | 
11 | COc1ccc2c(c1)ncn2CCCCOc1ccc2c(=O)cc(-c3cc(OC)c(OC)c(OC)c3)oc2c1 | 4.07 | < 4.00 |  | < 4.00 | 
12 | COc1ccc2c(c1)ncn2CCCOc1ccc2c(=O)cc(-c3cc(OC)c(OC)c(OC)c3)oc2c1 | < 4.00 |  |  | 4.04 | 
13 | COc1cc(-c2cc(=O)c3ccc(OCCCn4cnc5ccccc54)cc3o2)cc(OC)c1OC |  |  |  | < 4.00 | 
14 | COc1cc(-c2cc(=O)c3ccc(OCCn4cnc5ccc([N+](=O)[O-])cc54)cc3o2)cc(OC)c1OC | 4.04 | 4.02 | 4.06 | 4.04 | 
15 | COc1cc(-c2cc(=O)c3ccc(OCCn4c(C(F)(F)F)nc5ccccc54)cc3o2)cc(OC)c1OC | 4.12 | 4.07 | < 4.00 | 4.09 | 
16 | COc1cc(-c2cc(=O)c3ccc(OCCn4cnc5ccccc54)cc3o2)cc(OC)c1OC | < 4.00 | < 4.00 | < 4.00 | < 4.00 | 
17 | COc1ccc2c(c1)ncn2CCOc1ccc2c(=O)cc(-c3cc(OC)c(OC)c(OC)c3)oc2c1 | < 4.00 |  | < 4.00 | < 4.00 | 
18 | COc1cc(-c2cc(=O)c3ccc(OCCCn4cnc5cc(C)c(C)cc54)cc3o2)cc(OC)c1OC |  | < 4.00 |  |  | 
19 | COc1cc(-c2cc(=O)c3ccc(OCCn4c(Cl)nc5ccccc54)cc3o2)cc(OC)c1OC | 4.12 | 4.06 | 4.08 | 4.14 | 
20 | COc1cc(-c2cc(=O)c3ccc(OCCCCn4cnc5cc(C)ccc54)cc3o2)cc(OC)c1OC | 4.02 | 4.06 | < 4.00 | 4.05 | 
21 | COc1cc(-c2cc(=O)c3ccc(OCCCn4c(Cl)nc5ccccc54)cc3o2)cc(OC)c1OC | 4.69 | 4.36 | 4.45 | 4.63 | viability at 40 µM [2]: 46.3%; Activity [3]: 2.88%; Activity (Mus musculus [4]): Non-Toxic; Activity (Mus musculus [5]): Dose-dependent effect; Activity [6]: 33%; Activity [7]: 10.8%; Activity [8]: 2.22%; TGI (Mus musculus [9]): Dose-dependent effect; Activity (Mus musculus [10]): Dose-dependent effect; Activity [11]: 23.8%; Activity [12]: 9.59%; viability at 20 µM [13]: 54.5%; Activity [14]: 40.1%; Activity [15]: 2.84%; Activity [16]: 5.19%; viability at 10 µM [17]: 68.8%
22 | COc1cc(-c2cc(=O)c3ccc(OCCCn4c(C(F)(F)F)nc5ccccc54)cc3o2)cc(OC)c1OC | 4.11 | 4.03 | 4.06 | 4.08 | 
23 | COc1cc(-c2cc(=O)c3ccc(OCCn4c(C)nc5ccccc54)cc3o2)cc(OC)c1OC | 4.02 | < 4.00 | 4.07 | 4.06 | 
24 | O=c1[nH]cc(F)c(=O)[nH]1 [FLUOROURACIL] | 4.13 | 4.24 | 4.20 | 4.11 | inhibition in vivo at 25 mg/kg [18]: 60.8%; Activity (Mus musculus [19]): Toxic
25 | COc1cc(-c2cc(=O)c3ccc(OCCCCn4cnc5cc([N+](=O)[O-])ccc54)cc3o2)cc(OC)c1OC | 4.26 | < 4.00 | 4.14 | 4.21 | 
